Results as given in ChEMBL document CHEMBL1137710, “Synthesis and in vitro antitumor activity of new quinoxaline derivatives” (2009).

Experiments:
Type in all cases: functional
[1] = system: NCI-H460; assay: Anticancer activity against human NCI-H460 cells assessed as cell growth at 100 uM after 48 hrs by sulforhodamine B assay; details: NCI-H460, 48 h, read-out: Activity
[2] = system: HL-60(TB); assay: Growth inhibition of human HL-60(TB) cells after 48 hrs by sulforhodamine B assay; details: HL-60, 48 h; for TGI: read-out: pTGI (converted)
Outline: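 Tested only on compounds active in a three-line prescreen, in the NCI 60-human-tumour-cell-line panel over a 5-log dose range. Values come from dose–response curves as log10 molar GI50, the concentration inhibiting 50% net cell growth. Log10 TGI (total growth inhibition) and log10 LC50 (50% net cell death) were derived too. Mean graph midpoints include insensitive lines at the highest concentration tested.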

[3] = system: SR; assay: Growth inhibition of human SR cells after 48 hrs by sulforhodamine B assay; details: for TGI: read-out: pTGI (converted)
Outline: (§1)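 Run in the NCI 60-human-tumour-cell-line panel, tested over a 5-log dose range. Dose–response curves gave three values per cell line, each as a log10 molar concentration: GI50 (50% inhibition of net cell growth), TGI (total inhibition of net growth) and LC50 (50% net cell death). The mean graph midpoint is the arithmetic mean over all lines, with insensitive lines entered at the highest concentration tested.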

[4] = system: MOLT-4; assay: Growth inhibition of human MOLT4 cells after 48 hrs by sulforhodamine B assay; details: MOLT-4, 48 h; for TGI: read-out: pTGI (converted)
Outline: (§2)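 NCI 60-human-tumor-cell-line panel, with compounds tested over a 5-log dose range. Values are taken from dose-response curves as log10 molar concentrations: GI50 is 50% net growth inhibition, TGI is total growth inhibition, and LC50 is 50% net cell death.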

[5] = system: A549; assay: Growth inhibition of human A549 cells after 48 hrs by sulforhodamine B assay; details: A549, 48 h; for TGI: read-out: pTGI (converted); outline: as §2
[6] = system: EKVX; assay: Growth inhibition of human EKVX cells after 48 hrs by sulforhodamine B assay; details: for TGI: read-out: pTGI (converted); outline: as §2
[7] = system: HOP-62; assay: Growth inhibition of human HOP62 cells after 48 hrs by sulforhodamine B assay; details: HOP-62, 48 h; for TGI: read-out: pTGI (converted); outline: as §2
[8] = system: HOP-92; assay: Growth inhibition of human HOP92 cells after 48 hrs by sulforhodamine B assay; details: HOP-92, 48 h; for TGI: read-out: pTGI (converted); outline: as §2
[9] = system: NCI-H226; assay: Growth inhibition of human NCI-H226 cells after 48 hrs by sulforhodamine B assay; details: NCI-H226, 48 h; for TGI: read-out: pTGI (converted); outline: as §2
[10] = system: NCI-H460; assay: Growth inhibition of human NCI-H460 cells after 48 hrs by sulforhodamine B assay; details: NCI-H460, 48 h; for TGI: read-out: pTGI (converted); outline: as §2
[11] = system: HCT-15; assay: Growth inhibition of human HCT15 cells after 48 hrs by sulforhodamine B assay; details: HCT-15, 48 h; for TGI: read-out: pTGI (converted); outline: as §2
[12] = system: HT-29; assay: Growth inhibition of human HT-29 cells after 48 hrs by sulforhodamine B assay; details: HT-29, 48 h; for TGI: read-out: pTGI (converted); outline: as §2
[13] = system: KM12; assay: Growth inhibition of human KM12 cells after 48 hrs by sulforhodamine B assay; details: KM12, 48 h; for TGI: read-out: pTGI (converted); outline: as §2
[14] = system: SNB-75; assay: Growth inhibition of human SNB75 cells after 48 hrs by sulforhodamine B assay; details: SNB-75, 48 h; for TGI: read-out: pTGI (converted); outline: as §1
[15] = system: UACC-257; assay: Growth inhibition of human UACC257 cells after 48 hrs by sulforhodamine B assay; details: UACC-257, 48 h; for CC50: read-out: pLC50 (the source's name) (converted); for TGI: read-out: pTGI (converted); outline: as §1
[16] = system: IGROV-1; assay: Growth inhibition of human IGROV1 cells after 48 hrs by sulforhodamine B assay; details: IGROV-1, 48 h; for CC50: read-out: pLC50 (the source's name) (converted); for TGI: read-out: pTGI (converted); outline: as §2
[17] = system: OVCAR-8; assay: Growth inhibition of human OVCAR8 cells after 48 hrs by sulforhodamine B assay; details: OVCAR-8, 48 h; for CC50: read-out: pLC50 (the source's name) (converted); for TGI: read-out: pTGI (converted); outline: as §2
[18] = system: SK-OV-3; assay: Growth inhibition of human SKOV3 cells after 48 hrs by sulforhodamine B assay; details: SK-OV-3, 48 h; for CC50: read-out: pLC50 (the source's name) (converted); for TGI: read-out: pTGI (converted); outline: as §2
[19] = system: ACHN; assay: Growth inhibition of human ACHN cells after 48 hrs by sulforhodamine B assay; details: for CC50: read-out: pLC50 (the source's name) (converted); for TGI: read-out: pTGI (converted)
[20] = system: TK-10; assay: Growth inhibition of human TK10 cells after 48 hrs by sulforhodamine B assay; details: TK-10, 48 h; for CC50: read-out: pLC50 (the source's name) (converted); for TGI: read-out: pTGI (converted); outline: as §1
[21] = system: UO-31; assay: Growth inhibition of human UO31 cells after 48 hrs by sulforhodamine B assay; details: UO-31, 48 h; for CC50: read-out: pLC50 (the source's name) (converted); for TGI: read-out: pTGI (converted); outline: as §1
[22] = system: PC-3; assay: Growth inhibition of human PC3 cells after 48 hrs by sulforhodamine B assay; details: PC-3, 48 h; for CC50: read-out: pLC50 (the source's name) (converted); for TGI: read-out: pTGI (converted); outline: as §2
[23] = system: DU-145; assay: Growth inhibition of human DU145 cells after 48 hrs by sulforhodamine B assay; details: DU-145, 48 h; for CC50: read-out: pLC50 (the source's name) (converted); for TGI: read-out: pTGI (converted); outline: as §2
[24] = system: BT-549; assay: Growth inhibition of human BT549 cells after 48 hrs by sulforhodamine B assay; details: BT-549, 48 h; for CC50: read-out: pLC50 (the source's name) (converted); for TGI: read-out: pTGI (converted); outline: as §2
[25] = system: MCF7; assay: Growth inhibition of human MCF7 cells after 48 hrs by sulforhodamine B assay; details: MCF7, 48 h; for CC50: read-out: pLC50 (the source's name) (converted); for TGI: read-out: pTGI (converted); outline: as §2
[26] = system: A498; assay: Growth inhibition of human A498 cells after 48 hrs by sulforhodamine B assay; details: A498, 48 h; outline: as §2
[27] = system: SN12C; assay: Growth inhibition of human SN12C cells after 48 hrs by sulforhodamine B assay; outline: as §1
[28] = read-out: pLC50 (the source's name) (converted)

## Nc1cc(N)c2nc(-c3ccccc3)c(Oc3ccc(F)cc3)nc2c1
[1]
  growth at 100 µM: 0%
[2]
  GI50: 18.6 µM
  LC50: > 100 µM
  TGI: 64.6 µM
[3]
  GI50: 8.13 µM
  LC50 (concentration giving 50% net cell death): > 100 µM
  TGI: > 100 µM
[4]
  GI50: 6.61 µM
  LC50: > 100 µM
  TGI: > 100 µM
[5]
  GI50: 24 µM
  LC50: 89.1 µM
  TGI: 46.8 µM
[6]
  GI50: 14.8 µM
  LC50 (50% net cell kill): 77.6 µM
  TGI: 33.9 µM
[7]
  GI50: 21.4 µM
  LC50: > 100 µM
  TGI: 49 µM
[8]
  GI50: 12.3 µM
  LC50 (50% net cell death): 72.4 µM
  TGI: 29.5 µM
[9]
  GI50: 20.4 µM
  LC50: > 100 µM
  TGI: 49 µM
[10]
  GI50: 39.8 µM
  LC50 (50% net cell kill): > 100 µM
  TGI: > 100 µM
[11]
  GI50: 36.3 µM
  LC50: > 100 µM
  TGI: > 100 µM
[12]
  GI50: 22.9 µM
  LC50: > 100 µM
  TGI: 51.3 µM
[13]
  GI50: 14.5 µM
  LC50 (50% net cell kill): > 100 µM
  TGI: 40.7 µM
[14]
  GI50: 23.4 µM
  LC50: > 100 µM
  TGI: 49 µM
[15]
  GI50: 23.4 µM
  CC50: 77.6 µM
  TGI: 42.7 µM
[16]
  GI50: 28.2 µM
  CC50: > 100 µM
  TGI: > 100 µM
[17]
  GI50: 22.4 µM
  CC50: 100 µM
  TGI: 47.9 µM
[18]
  GI50: 20.9 µM
  CC50: 83.2 µM
  TGI: 41.7 µM
[19]
  GI50: 13.8 µM
  CC50: 81.3 µM
  TGI: 33.1 µM
[20]
  GI50: 16.6 µM
  CC50: 64.6 µM
  TGI: 32.4 µM
[21]
  GI50: 13.5 µM
  CC50: > 100 µM
  TGI: 45.7 µM
[22]
  GI50: 8.32 µM
  CC50: 83.2 µM
  TGI: 27.5 µM
[23]
  GI50: 0.46 µM
  CC50: > 100 µM
  TGI: 87.1 µM
[24]
  GI50: 15.1 µM
  CC50: 81.3 µM
  TGI: 34.7 µM
[25]
  GI50: 20.4 µM
  CC50: > 100 µM
  TGI: > 100 µM

## COc1cc(CNc2nc3cc(N)cc(N)c3nc2-c2ccccc2)cc(OC)c1OC
[1]
  growth at 100 µM: 7%
[2]
  GI50: 1.26 µM
  LC50: > 50.1 µM
  TGI: > 50.1 µM
[3]
  GI50: 0.891 µM
  LC50 (concentration giving 50% net cell death): > 50.1 µM
  TGI: > 50.1 µM
[4]
  GI50: 12.3 µM
  LC50: > 50.1 µM
  TGI: > 50.1 µM
[5]
  GI50: 4.27 µM
  LC50: > 50.1 µM
  TGI: 33.1 µM
[6]
  GI50: 1.95 µM
  LC50 (50% net cell kill): 27.5 µM
  TGI: 8.32 µM
[7]
  GI50: 17 µM
  LC50: > 50.1 µM
  TGI: > 50.1 µM
[8]
  GI50: 1.2 µM
  LC50 (50% net cell death): > 50.1 µM
  TGI: 3.09 µM
[9]
  GI50: 10 µM
  LC50: > 50.1 µM
  TGI: 22.4 µM
[10]
  GI50: 1.51 µM
  LC50 (50% net cell kill): > 50.1 µM
  TGI: > 50.1 µM
[11]
  GI50: 3.24 µM
  LC50: > 50.1 µM
  TGI: 13.8 µM
[12]
  GI50: 8.71 µM
  LC50: 43.7 µM
  TGI: 19.5 µM
[13]
  GI50: 0.479 µM
  LC50 (50% net cell kill): > 50.1 µM
  TGI: 10.2 µM
[14]
  GI50: 0.813 µM
  LC50: > 50.1 µM
  TGI: 14.5 µM
[15]
  GI50: 3.47 µM
  CC50: 27.5 µM
  TGI: 10.7 µM
[16]
  GI50: 9.12 µM
  CC50: > 50.1 µM
  TGI: > 50.1 µM
[17]
  GI50: 6.92 µM
  CC50: 31.6 µM
  TGI: 14.8 µM
[18]
  GI50: 5.37 µM
  CC50: 36.3 µM
  TGI: 13.8 µM
[26]
  GI50: 6.31 µM
[26]; [28]
  CC50: 33.9 µM
[26]; read-out: pTGI (converted)
  TGI: 14.8 µM
[19]
  GI50: 5.37 µM
  CC50: 23.4 µM
  TGI: 11.2 µM
[27]
  GI50: 8.71 µM
[27]; [28]
  CC50: 32.4 µM
[27]; read-out: pTGI (converted)
  TGI: 16.6 µM
[20]
  GI50: 6.31 µM
  CC50: > 50.1 µM
  TGI: 17.8 µM
[21]
  GI50: 11.2 µM
  CC50: > 50.1 µM
  TGI: > 50.1 µM
[22]
  GI50: 2.19 µM
  CC50: > 50.1 µM
  TGI: > 50.1 µM
[23]
  GI50: 5.25 µM
  CC50: > 50.1 µM
  TGI: 20 µM
[24]
  GI50: 3.8 µM
  CC50: 27.5 µM
  TGI: 11.2 µM
[25]
  GI50: 1.55 µM
  CC50: > 50.1 µM
  TGI: > 50.1 µM
